The list is not random: actives were taken first. Their share in the collection is about 1.8%.
APJ agonist = agonists of human APJ apelin receptor; P35414; CHO-K1 APJ PathHunter beta-arrestin, luminescence; 0% DMSO wells, 100% apelin; activation, % at 20 µM; 330,000 compounds, 0.11% hits; AID 2520;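 active means activation more than six SD over the plate average, tested at 20 µM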;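 further: 0% = DMSO alone and 100% = apelin-13 at 10 nM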
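Test system – PathHunter CHO-K1 APJ (AGTRL-1) beta-arrestin reporter cells · Input – 1000 cells/well · Compound – single test compound dose, 20 µM final, 1% DMSO · Times – compound stimulation 90 min at 25 °C, detection 60 min · Technique – beta-gal luminescence · Read-out basis – APJ–arrestin association signal · Control set – negative DMSO alone, positive Apelin-13 at 10 nM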
CCR6 antag = CCR6 (human) receptor antagonism; P51684; CHO-K1 CCR6 PathHunter beta-arrestin, luminescence, CCL20-stimulated; inhibition, % at 20 µM; 340,000 compounds, 0.49% hits; AID 493098;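 active means compounds whose inhibition of the agonist-driven luminescence signal at 20 µM reaches about 50%, limit read from the data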;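 further: cells stimulated with CCL20 at 14 nM final; plate controls were DMSO with CCL20 for no effect and DMSO without agonist for full effect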
EBI2 antag = blocks human EBI2 receptor beta-arrestin signaling; inhibition, % at 5 µM; 360,000 compounds, 0.81% hits; EBI2 beta-arrestin recruitment, luminescence, 7a,25-OHC stimulated; AID 651636; P32249; in the data active means inhibition above about 38%;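 further: enzyme fragment complementation signal reports receptor beta-arrestin coupling in cells; 0% = agonist plus DMSO wells and 100% = wells without agonist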
Target sequence (P32249 whole entry, looked up, the tested form may be a part): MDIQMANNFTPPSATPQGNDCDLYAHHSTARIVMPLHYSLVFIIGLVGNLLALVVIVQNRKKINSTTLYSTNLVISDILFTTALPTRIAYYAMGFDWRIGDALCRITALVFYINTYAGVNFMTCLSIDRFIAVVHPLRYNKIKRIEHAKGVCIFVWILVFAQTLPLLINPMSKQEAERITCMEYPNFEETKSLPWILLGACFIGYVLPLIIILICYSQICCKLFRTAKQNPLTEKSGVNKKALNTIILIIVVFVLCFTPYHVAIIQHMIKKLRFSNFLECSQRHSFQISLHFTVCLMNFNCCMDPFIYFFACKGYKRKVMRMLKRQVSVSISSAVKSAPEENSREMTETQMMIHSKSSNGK
B2AR ag = activates human beta-2 adrenergic receptor causing internalization | response, % (test concentration not listed) | P07550 | AID 504454 | Am2.2-beta2AR cells, FAP receptor internalization, flow cytometry | 340,000 compounds, 0.43% hits;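 active means response above a set limit, near 3 SD of response in nonfluorescent compounds, cut at about 42% in these data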
CXCR6 inh = CXCR6 (human) receptor inhibition; CHO-K1 PathHunter CXCR6 beta-arrestin, luminescence; inhibition, % at 20 µM; 360,000 compounds, 0.36% hits; in the data active means inhibition above about 34%, passing the limit was not always enough;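 further: antagonist mode with CXCL16 agonist at 10 nM final; 0% = 10 nM CXCL16 with DMSO and 100% = unstimulated wells without agonist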
APJ antagonist = APJ receptor antagonism | CHO-K1 APJ beta-arrestin complementation, luminescence | inhibition, % at 20 µM | 330,000 compounds, 0.32% hits | AID 2521;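 active means inhibition above about 40% at 20 µM, limit read from the data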;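 further: cells challenged with 10 nM apelin-13 agonist together with compound; plate controls were apelin-13 plus DMSO wells for no effect and DMSO wells lacking apelin-13 for full effect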
EBI2 conf = confirmation of human EBI2 receptor antagonists; 2,400 compounds, 29% hits; inhibition, % at 5 µM; shares compounds with EBI2 antag; EBI2 beta-arrestin luminescence, 7a,25-OHC antagonism;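 active means inhibition of at least 50%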
EBI2 ag = counter-screen for EBI2 antagonists: EBI2 agonist activity | 2,400 tested, under 10 active | AID 652000 | EBI2-expressing cells, agonist mode, luminescence, 60 min; 0% vehicle, 100% 7α,25-dihydroxycholesterol control | shares compounds with EBI2 antag | activation, % at 5 µM;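 active means activation of at least 50%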
bGal counter = counter-screen for EBI2 antagonists: E. coli beta-galactosidase inhibition. 2,400 compounds, 1% hits. inhibition, % at 5 µM. shares compounds with EBI2 antag. purified beta-galactosidase, luminescent Galacton Star, 15 min. AID 652176;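 active means replicate-average signal at least 3 plate SD below neutral wells, shown as high inhibition, flagging enzyme-inhibiting false positives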;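 further: 0% = DMSO wells with enzyme and 100% = wells lacking enzyme; higher means stronger loss of beta-gal luminescence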
* hit, by the source's call; · = not tested or not shown.

SMILES	APJ agonist	CCR6 antag	EBI2 antag	B2AR ag	CXCR6 inh	APJ antagonist	EBI2 conf	EBI2 ag	bGal counter
COc1ccc(OCC(=O)N2CCN(C(=O)c3ccc([N+](=O)[O-])cc3)CC2)cc1	0	-7	88*	4	-7	6	60*	1	9
O=[N+]([O-])c1ccc(NC(=S)NCCc2ccccc2)cc1	-3	23	11	3	8	18	·	·	·
CC(=O)N(CN1C(=O)c2ccccc2C1=O)c1ccc2c(c1)oc1ccccc12	1	-4	9	-7	5	4	·	·	·
O=C(Nc1cc(S(=O)(=O)Nc2ccc(Cl)cc2)ccc1N1CCCCC1)c1ccc(F)cc1	-3	14	29	8	15	-11	·	·	·
COc1ccc(-n2c(Cc3cccn3C)nnc2SCC(=O)NCc2ccccc2Cl)cc1	-5	19	56*	-2	5	11	19	1	5
COc1ccc(S(=O)(=O)N2CCC[C@@H]2C(=O)N2CCC[C@H]2C(=O)NCc2ccncc2)cc1C	·	·	-5	·	-6	·	·	·	·
CC(=O)c1ccc(N2CCN(C(=O)c3ccc4[nH]c(C)c(C)c4c3)CC2)cc1	0	4	14	11	-2	5	·	·	·
CC(C)(C)OC(=O)NCC(=O)NNC(=O)C(C(=O)OCc1ccccc1)c1ccccc1 (configuration not stated)	-3	15	1	2	-9	-9	·	·	·
CSc1ccc(/C=N/N2CCN(Cc3ccc(Cl)cc3)CC2)cc1	0	3	5	6	-9	6	·	·	·
CN1c2ccccc2C2(C)CCCC3=Cc4cccc([N+](=O)[O-])c4OC312 (configuration not stated)	-4	28	41*	15	13	15	0	-1	-11
CC1(C(=O)Nc2ccc3c(c2)OCCO3)CSCC(=O)N1CCc1ccccc1F (configuration not stated)	·	·	-2	·	·	·	·	·	·
O=C(c1cc2c(s1)-c1ccccc1OC2)N1CCN(c2ccccn2)CC1	-3	14	45*	-7	3	-55	34	0	-7
Fc1ccc(-c2ccc3c(c2)C2CC3CCN2)cc1 (configuration not stated)	·	-10	-3	-2	-3	·	·	·	·
Cc1ccc(NC(=O)CN(C)C(=O)c2cccc(S(=O)(=O)N3CCc4ccccc43)c2)cc1	3	11	12	3	5	-8	·	·	·
COc1ccc(/C(O)=C2\C(=O)C(=O)N(c3cc(C)on3)C2c2ccccc2OC)cc1C (configuration not stated)	-3	12	2	2	6	14	·	·	·
CC1(C)CC(Cc2ccc(Cl)nc2)N(C(=O)OC(C)(C)C)C1 (configuration not stated)	·	·	3	·	6	·	·	·	·
COc1ccccc1OCC(=O)Nc1cc(Cl)ccc1N1CCCCC1	-2	26	35	-4	0	6	·	·	·
Cc1cc(C(=O)NCC(=O)OCC(=O)N(C2CCCCC2)C2CCCCC2)ccc1[N+](=O)[O-]	-3	11	81*	-5	-2	8	47	-1	-8
CCCNC(=O)c1ccc(COc2ccc(CCC)cc2OC)o1	0	2	-1	15	1	-6	·	·	·
O=C(Nc1cccc2ccccc12)c1ccco1	·	·	6	·	4	·	·	·	·
CCCc1ncc(CN2CCCC(C(=O)Nc3ccc(-c4cccc(OC)c4)cc3)C2)cn1 (configuration not stated)	3	14	5	13	4	8	·	·	·
CSc1ccc(CNC(=O)C2CCC(=O)N(CCc3ccc(Cl)cc3)C2)cc1 (configuration not stated)	·	·	50*	·	1	·	21	-1	-18
O=C(/C=C/c1ccc(Cl)cc1)NCCc1ccccc1	-5	3	54*	0	-9	10	25	-1	-9
COC(=O)C(=Cc1ccc(OCc2ccc([N+](=O)[O-])cc2)c(OC)c1)C(=O)OC	-5	40	57*	3	22	9	67*	1	3
COc1ccccc1NC(=O)CSc1ccc2nnc(CCNC(=O)c3ccccc3)n2n1	-3	10	17	-6	8	13	·	·	·
SMILES	APJ agonist	CCR6 antag	EBI2 antag	B2AR ag	CXCR6 inh	APJ antagonist	EBI2 conf	EBI2 ag	bGal counter
O=C(/C=C/c1ccccc1)N1CCN(S(=O)(=O)c2ccc(F)cc2)CC1	-1	6	79*	0	4	5	68*	0	6
COc1ccc([C@H]2CC(=O)C=C(/C=C/c3ccc(C(F)(F)F)cc3)C2)cc1	-4	-9	65*	2	6	8	33	0	9
COc1ccc(OCc2nc(C#N)c(N3CCN(c4ccc(OC)cc4)CC3)o2)cc1	-3	17	44*	-8	6	14	43	0	0
COc1cc(OC)nc(C(NC(=O)C2CCN(Cc3ccc(Oc4ccccc4)cc3)CC2)c2ccccc2C)n1 (configuration not stated)	·	·	53*	·	28	·	19	-1	-9
CCOC(=O)N1CCN(C(=O)c2cc3c(=O)[nH]c4ccccc4c3s2)CC1	2	3	77*	-10	-7	-6	70*	-1	6
O=C(/C=C/c1ccccc1)N1CCN(Cc2nc3ccccc3c(=O)[nH]2)CC1	-3	-1	72*	2	-1	-19	75*	0	5
COc1ccc(-c2cn3nc(SCC(=O)NCC4CCCO4)ccc3n2)cc1 (configuration not stated)	0	1	67*	-6	-2	22	38	-1	-17
O=C(Nc1ccc2c(c1)OCO2)N1CCN(C/C=C/c2ccccc2)CC1	-2	-14	45*	9	4	24	25	-1	-8
CC(=O)C1CCC2C3C=CC4=CC(=O)CCC4(C)C3CCC12C (configuration not stated)	·	·	7	·	-10	·	·	·	·
O=C1CC2(CCN(C(=O)c3ccc(F)c(F)c3)CC2)Oc2ccccc21	8	7	14	6	4	4	·	·	·
CC(C)(C)OC(=O)C[C@@H]1C/C=C\C[C@H](CC(=O)N(CCO)Cc2ccccc2)C(=O)N[C@H](Cc2ccccc2)COC1=O	-1	16	10	13	4	0	·	·	·
Cc1ccc(-c2nnc(N3CCN(C(=O)COc4cccc(C)c4)CC3)c3ccccc23)cc1	1	12	63*	-4	-1	8	32	-1	-12
CCn1c(=O)c2cc(C(=O)N3CCN(C)CC3)sc2c2ccccc21	1	4	-4	-6	-7	11	·	·	·
O=C(c1ccc(Br)cc1)c1cc(-c2ccccn2)c(N2CCOCC2)s1	-3	27	37*	-11	3	13	39	-2	-16
Cc1noc(C)c1C(=O)N1CCN(C(=O)c2sc3cc(Cl)ccc3c2Cl)CC1	-4	8	42*	-12	0	0	14	-1	-8

From PubChem BioAssay
